Experimental data from ChEMBL document CHEMBL1123654, “Synthesis of N-(3,6-dihydro-1(2H)-pyridinyl)benzamides with hyperglycemic-hypoglycemic activity” (J Med Chem, 1987).

Assays:
[1] = Partition coefficient (logP); format: physicochemical; settings: octanol/water
Summary of the method: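 Partition coefficient calculated as P = C(octanol)/C(H2O), using the method of Fujita et al.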

Rattus norvegicus [2] = assay: Hyperglycemic activity and change in blood glucose concentration was reported 2 hours after administration of 100 mg/Kg perorally.; format: functional
Summary of the method: (§1)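 Overnight-fasted rats dosed orally at 100 mg/kg as a suspension in 1% tragacanth in distilled water. Tail capillary blood sampled at 0, 2 and 4 h after dosing. Serum glucose measured by spectrophotometry of enzymatically produced NADH2. Change is expressed relative to time zero as mean ± SEM of four animals; plus means a rise, minus a fall; p<0.05 marks significance.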

Rattus norvegicus [3] = assay: Hyperglycemic activity and change in blood glucose concentration was reported 4 hours after administration (100 mg/Kg perorally); format: functional; summary of the method: as §1
Rattus norvegicus [4] = assay: Hyperglycemic activity and change in blood glucose concentration was reported 2 hours after administration of 100 mg/Kg perorally; format: functional; summary of the method: as §1
Rattus norvegicus [5] = assay: Hyperglycemic activity and change in blood glucose concentration was reported 4 hours after administration of 100 mg/Kg perorally; format: functional; summary of the method: as §1

Row | Compound | logP [1] | Change (Rattus norvegicus [2]) [%] | Change (Rattus norvegicus [3]) [%] | Change (Rattus norvegicus [4]) [%] | Change (Rattus norvegicus [5]) [%]
1 | COC(=O)CCC1=CCCN(NC(=O)c2ccccc2)C1 | 0.74 | -2 | 6 | – | –
2 | COCCCC1=CCCN(NC(=O)c2ccccc2)C1 | 0.908 | -10 | -11 | – | –
3 | CC1=C(C)CN(NC(=O)c2ccccc2)CC1 | 1.35 | 27 | 20 | – | –
4 | CC(=O)C1=CCCN(NC(=O)c2ccccc2)C1 | -0.0969 | -5 | -17 | – | –
5 | O=C(O)CCC1=CCCN(NC(=O)c2ccccc2)C1 | 1.18 | -14 | -4 | – | –
6 | CC(=O)C1=CCN(NC(=O)c2ccccc2)CC1 | 0.38 | -12 | -19 | – | –
7 | CC(O)C1=CCN(NC(=O)c2ccccc2)CC1 (stereo unspecified) | 0.0414 | -10 | -5 | – | –
8 | O=C(NN1CCC=CC1=O)c1ccccc1 | 1.17 | 1 | 4 | – | –
9 | COC(=O)CCC1=CCN(NC(=O)c2ccccc2)CC1 | 0.949 | -9 | -9 | – | –
10 | CC1=CCN(NC(=O)c2ccccc2)CC1 | 1.2 | 48 | 43 | – | –
11 | COCCCC1=CCN(NC(=O)c2ccccc2)CC1 | 1.49 | 1 | -9 | – | –
12 | COC1=CCCN(NC(=O)c2ccccc2)C1 | 1.62 | – | -9 | -7 | –
13 | CC1CC=CCN1NC(=O)c1ccccc1 (stereo unspecified) | 0.699 | 12 | 16 | – | –
14 | CC(=O)OCCCC1=CCCN(NC(=O)c2ccccc2)C1 | 1.49 | -8 | 7 | – | –
15 | CC(=O)OCCCC1=CCN(NC(=O)c2ccccc2)CC1 | 1.52 | 2 | 3 | – | –
16 | CC1=CCCN(NC(=O)c2ccccc2)C1 | 1.37 | 124 | 116 | – | –
17 | CCCNC(=O)NS(=O)(=O)c1ccc(Cl)cc1 [CHLORPROPAMIDE] | – | – | -38 | -42 | –
18 | O=C(NN1CC=C(CCCO)CC1)c1ccccc1 | 1.22 | 4 | -6 | – | –
19 | CC(O)C1=CCCN(NC(=O)c2ccccc2)C1 (stereo unspecified) | 0.447 | -8 | -16 | – | –
20 | COC1=CCN(NC(=O)c2ccccc2)CC1 | 1.16 | – | – | 5 | 7
21 | O=C(O)CCC1=CCN(NC(=O)c2ccccc2)CC1 | 1 | -4 | 7 | – | –
22 | O=C(NN1CCC=C(F)C1)c1ccccc1 | 1.27 | 64 | 42 | – | –
23 | O=C(NN1CCC=C(CCCO)C1)c1ccccc1 | 1.12 | -2 | -6 | – | –
24 | O=C(NN1CC=CCC1)c1ccccc1 | – | 78 | 50 | – | –
25 | C=C1C=CCN(NC(=O)c2ccccc2)C1 | 1.37 | – | 4 | 5 | –
26 | O=C(NN1CC=C(CO)CC1)c1ccccc1 | 0.643 | -10 | -14 | – | –
